Laboratory results: ChEMBL document CHEMBL4261600 (Eur J Med Chem, 2018)

Key:
[1] = system: MV4-11; test: Antiproliferative activity against human MV4-11 cells after 72 hrs by Celltiter-Glo assay; assay type: functional; conditions: MV4-11, 72 h
Procedure, shortened: (§1)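 Cells seeded at 3000/well in 96-well plates, exposed to serially diluted compound for 72 h at 37 °C, 5% CO2. Viability read by CellTiter-Glo luminescence and normalized to DMSO control. GI50 derived from curve fit, mean of three independent measurements. Culture media: DMEM/10% FBS for adherent lines; IMDM for MV4-11 and MEC-1/2; RPMI 1640 for suspension lines and CHL.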

[2] = Antiproliferative activity against human MEC1 cells after 72 hrs by Celltiter-Glo assay; assay type: functional; conditions: MEC1, 72 h; procedure, shortened: as §1
[3] = target: CDK9/Cyclin K (Homo sapiens, UniProt P50750); test: Inhibition of CDK9/Cyclin K (unknown origin) using PDKtide as substrate incubated at 37 degreeC for 1 hr followed by incubation at room temperature for 5 mins by ADP-Glo reagent based luminescence assay; assay type: protein-complex assay
[4] = Antiproliferative activity against Chinese hamster CHL cells after 72 hrs by Celltiter-Glo assay; conditions: Cricetulus griseus

CDK9/Cyclin K, sequence (P50750 whole entry): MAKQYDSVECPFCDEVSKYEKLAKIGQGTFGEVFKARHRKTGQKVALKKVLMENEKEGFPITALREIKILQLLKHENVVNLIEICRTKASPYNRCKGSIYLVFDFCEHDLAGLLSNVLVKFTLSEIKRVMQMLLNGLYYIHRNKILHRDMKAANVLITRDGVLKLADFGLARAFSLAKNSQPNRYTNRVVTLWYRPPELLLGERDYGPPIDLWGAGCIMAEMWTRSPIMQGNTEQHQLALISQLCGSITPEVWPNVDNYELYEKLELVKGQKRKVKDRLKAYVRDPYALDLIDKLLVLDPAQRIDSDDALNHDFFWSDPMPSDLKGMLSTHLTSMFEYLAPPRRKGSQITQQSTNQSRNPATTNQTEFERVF
CDK9/Cyclin K, sequence (O75909 whole entry, further chain): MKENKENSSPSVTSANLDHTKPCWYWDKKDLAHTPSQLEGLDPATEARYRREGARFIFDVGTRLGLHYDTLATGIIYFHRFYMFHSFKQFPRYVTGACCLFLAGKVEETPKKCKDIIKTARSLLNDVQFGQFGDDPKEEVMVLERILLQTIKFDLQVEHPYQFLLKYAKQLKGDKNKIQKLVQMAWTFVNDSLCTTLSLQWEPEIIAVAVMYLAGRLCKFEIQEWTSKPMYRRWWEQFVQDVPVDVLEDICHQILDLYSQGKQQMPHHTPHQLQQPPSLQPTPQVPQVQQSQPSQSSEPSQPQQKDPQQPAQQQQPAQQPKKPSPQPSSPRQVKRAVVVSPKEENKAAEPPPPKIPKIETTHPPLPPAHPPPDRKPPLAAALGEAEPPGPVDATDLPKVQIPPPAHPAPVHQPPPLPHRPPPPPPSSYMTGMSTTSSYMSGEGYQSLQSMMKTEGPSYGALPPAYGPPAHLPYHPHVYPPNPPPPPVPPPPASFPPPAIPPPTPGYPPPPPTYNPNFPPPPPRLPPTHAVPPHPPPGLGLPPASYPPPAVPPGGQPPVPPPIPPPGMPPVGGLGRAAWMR

SMILES | GI50 [1] | GI50 [2] | IC50 [3] | GI50 [4]
COCCN[C@H]1CC[C@H](Nc2cc(-c3csc(NCC4CCOCC4)n3)c(Cl)cn2)CC1 | 170 nM | 1240 nM | 2 nM | 534 nM
CNc1nc(-c2cc(N[C@H]3CC[C@H](NCCOC)CC3)ncc2Cl)cs1 | 530 nM | 1400 nM | 101 nM | 1900 nM
CC(C)(C)OC(=O)Nc1nc(-c2cc(F)ncc2Cl)cs1 | > 10000 nM | > 10000 nM | > 10000 nM | > 10000 nM
N[C@H]1CC[C@H](Nc2cc(-c3csc(NCC4CCOCC4)n3)c(Cl)cn2)CC1 | 140 nM | 270 nM | 22 nM | 3500 nM
O=C(N[C@H]1CC[C@H](Nc2cc(-c3csc(NCC4CCOCC4)n3)c(Cl)cn2)CC1)C1CC1 | > 10000 nM | > 10000 nM | 150 nM | > 10000 nM
COCCN[C@H]1CC[C@H](Nc2cc(-c3csc(SCC4CCOCC4)n3)c(Cl)cn2)CC1 | 340 nM | 800 nM | 14 nM | 5600 nM
COC[C@H](C)N[C@H]1CC[C@H](Nc2cc(-c3csc(NCC4CCOCC4)n3)c(Cl)cn2)CC1 | 440 nM | 1300 nM | > 10000 nM | 3600 nM
COCCN[C@H]1CC[C@H](Nc2cc(-c3csc(OCC4CCOCC4)n3)c(Cl)cn2)CC1 | 570 nM | 1400 nM | 28 nM | 3300 nM
COCCN[C@H]1CC[C@H](Nc2cc(-c3csc(NCC4CCCC4)n3)c(Cl)cn2)CC1 | 2160 nM | 2940 nM | 80 nM | > 10000 nM
COCCCN[C@H]1CC[C@H](Nc2cc(-c3csc(NCC4CCOCC4)n3)c(Cl)cn2)CC1 | 1090 nM | 2610 nM | 12 nM | 2030 nM
COC[C@@H](C)N[C@H]1CC[C@H](Nc2cc(-c3csc(NCC4(C#N)CCOCC4)n3)c(Cl)cn2)CC1 [TAMBICICLIB] | 14 nM | 47 nM | 9 nM | 1100 nM
COC[C@@H](C)N[C@H]1CC[C@H](Nc2cc(-c3csc(NCC4CCOCC4)n3)c(Cl)cn2)CC1 | 140 nM | 310 nM | 733 nM | 1100 nM
COCCN[C@H]1CC[C@H](Oc2cc(-c3csc(NCC4CCOCC4)n3)c(Cl)cn2)CC1 | 7700 nM | > 10000 nM | 1670 nM | > 10000 nM
Fc1cc(-c2csc(NCC3CCOCC3)n2)c(Cl)cn1 | > 10000 nM | > 10000 nM | 557 nM | > 10000 nM
O=C(Nc1cc(-c2csc(NCC3CCOCC3)n2)c(Cl)cn1)c1ccc(F)cc1 | 550 nM | 3600 nM | 2300 nM | 930 nM
COC[C@H](C)N[C@H]1CC[C@H](Nc2cc(-c3csc(NCC4(C#N)CCOCC4)n3)c(Cl)cn2)CC1 | 121 nM | 537 nM | 10 nM | 1250 nM
COCCN[C@H]1CC[C@H](Nc2cc(-c3csc(NCc4ccc(F)cc4)n3)c(Cl)cn2)CC1 | 880 nM | 450 nM | 2 nM | 1100 nM
